Data: ChEMBL document CHEMBL4715843, “NO-releasing STAT3 inhibitors suppress BRAF-mutant melanoma growth” (Eur J Med Chem, 2020)
Each block holds one compound with its values, some of them ahead of it. Activity calls are given as the source filed them. No cut-off for these calls is given here.

What was measured:
UO-31 = assay: Anticancer activity against human UO-31 cells assessed as cell growth inhibition at 10 uM measured after 48 hrs by SRB assay relative to control; type: functional; settings: read-out: GI
Summary of the method: (§1)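 NCI 60-cell-line screen. Cells in RPMI with 5% FBS were plated at 5,000–40,000 cells/well by doubling time and preincubated 24 h at 37 °C. Compound was added at a single 10 µM for 48 h, then cells were fixed with cold TCA (10% final) and stained with 0.4% SRB. Absorbance at 515 nm gave percent growth versus untreated control and time-zero cells.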

HFF = assay: Cytotoxicity against HFF assessed as inhibition of cell proliferation by MTS assay; type: cell-based, Homo sapiens; settings: Homo sapiens, HFF; read-out: IC50
[1] = molecular target: T1, Signal transducer and activator of transcription 3 (Homo sapiens, UniProt P40763); assay: Inhibition of STAT3 phosphorylation at S727 residues in human A-375 cells at 10 to 25 uM after 12 hrs by Western blotting analysis; type: cell-based; settings: dose 10-25 µM
T1 sequence (P40763 whole entry): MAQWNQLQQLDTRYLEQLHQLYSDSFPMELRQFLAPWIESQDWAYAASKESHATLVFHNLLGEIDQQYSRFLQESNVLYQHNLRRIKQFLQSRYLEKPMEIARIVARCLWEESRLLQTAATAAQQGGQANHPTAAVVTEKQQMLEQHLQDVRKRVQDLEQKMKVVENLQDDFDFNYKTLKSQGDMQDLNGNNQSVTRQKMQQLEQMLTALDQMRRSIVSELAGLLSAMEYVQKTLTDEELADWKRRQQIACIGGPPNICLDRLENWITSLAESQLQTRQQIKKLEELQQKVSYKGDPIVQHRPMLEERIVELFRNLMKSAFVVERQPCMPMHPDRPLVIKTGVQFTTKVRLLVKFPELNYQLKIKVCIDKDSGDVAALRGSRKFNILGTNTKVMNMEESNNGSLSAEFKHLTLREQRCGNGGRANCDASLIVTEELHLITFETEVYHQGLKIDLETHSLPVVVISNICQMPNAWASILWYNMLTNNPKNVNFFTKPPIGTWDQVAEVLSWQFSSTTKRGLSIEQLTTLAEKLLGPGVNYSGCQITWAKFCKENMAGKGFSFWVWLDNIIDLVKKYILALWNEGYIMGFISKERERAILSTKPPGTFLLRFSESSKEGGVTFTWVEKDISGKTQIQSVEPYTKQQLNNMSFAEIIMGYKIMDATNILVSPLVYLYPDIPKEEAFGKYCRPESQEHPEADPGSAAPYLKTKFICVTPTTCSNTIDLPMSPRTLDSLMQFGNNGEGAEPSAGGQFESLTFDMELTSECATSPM
Summary of the method: (§2)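 Cells lysed in M-PER after 12 h drug exposure (overnight per text); 60 µg total protein run on 10% SDS-PAGE, transferred to PVDF, probed overnight at 4 °C with phospho-specific antibodies. Panel lines (U87-MG, MDA-MB-468, MIA PaCa-2, NCI-H157, A549) given 25 µM; A375 given 0, 5, 10, 25 µM. Actin and/or vinculin loading controls.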

[2] = molecular target: Signal transducer and activator of transcription 3 (Mus musculus) (UniProt P42227); assay: Inhibition of EGF-induced STAT3 phosphorylation in MEF assessed as reduction in STAT3 nuclear translocation preincubated overnight followed by EGF stimulation and measured after 30 mins by DAPI staining based immunofluorescence assay; settings: dose 5-50 µM
Sequence of Signal transducer and activator of transcription 3 (Mus musculus) (P42227 whole entry): as the sequence (P40763 whole entry) above, with E760D counted along it
Summary of the method: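 MEF cells (2000/well) were allowed to adhere for 24 h, then held overnight in serum-free medium with inhibitor doses. They were stimulated with full RPMI containing 100 nM EGF for 30 min, then fixed in 4% paraformaldehyde and permeabilized. Cells were immunostained for STAT3 (Alexa Fluor 488) with DAPI nuclear counterstain and nuclear STAT3 was quantified by imaging; three independent experiments.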

A-375 [3] = assay: Cell cycle arrest in human A-375 cells assessed as accumulation at G1-phase at 10 uM measured after 24 hrs by […] (reference value: 55.5 to 56.2%); type: functional
UACC-62 = assay: Anticancer activity against human UACC-62 cells assessed as cell growth inhibition at 10 uM measured after 48 hrs by SRB assay relative to control; type: functional; settings: read-out: GI; summary of the method: as §1
MCF7 = assay: Anticancer activity against human MCF7 cells assessed as cell growth inhibition at 10 uM measured after 48 hrs by SRB assay relative to control; type: functional; settings: read-out: GI; summary of the method: as §1
T47D = assay: Anticancer activity against human T47D cells assessed as cell growth inhibition at 10 uM measured after 48 hrs by SRB assay relative to control; type: functional; settings: read-out: GI; summary of the method: as §1
[4] = molecular target: T1, Signal transducer and activator of transcription 3; assay: Inhibition of STAT3 phosphorylation at Y705 residues in human U-87 MG cells at 25 uM after 12 hrs by Western blotting analysis; type: cell-based; summary of the method: as §2
[5] = molecular target: T1, Signal transducer and activator of transcription 3; assay: Inhibition of STAT3 phosphorylation at Y705 residues in human MDA-MB-468 cells at 25 uM after 12 hrs by Western blotting analysis; type: cell-based; summary of the method: as §2
[6] = molecular target: T1, Signal transducer and activator of transcription 3; assay: Inhibition of STAT3 phosphorylation at Y705 residues in human NCI-H157 cells at 25 uM after 12 hrs by Western blotting analysis; type: cell-based; summary of the method: as §2
[7] = molecular target: T1, Signal transducer and activator of transcription 3; assay: Inhibition of STAT3 phosphorylation at S727 residues in human U-87 MG cells at 25 uM after 12 hrs by Western blotting analysis; type: cell-based; summary of the method: as §2
[8] = molecular target: T1, Signal transducer and activator of transcription 3; assay: Inhibition of STAT3 phosphorylation at S727 residues in human A-375 cells at 5 to 10 uM after 12 hrs by Western blotting analysis; type: cell-based; settings: dose 5-10 µM; summary of the method: as §2
[9] = molecular target: Tyrosine-protein kinase JAK2 (Homo sapiens) (UniProt O60674); assay: Inhibition of JAK2 phosphorylation in human NCI-H157 cells at 25 uM after 12 hrs by Western blotting analysis; type: cell-based; summary of the method: as §2
Sequence of Tyrosine-protein kinase JAK2 (Homo sapiens) (O60674 whole entry): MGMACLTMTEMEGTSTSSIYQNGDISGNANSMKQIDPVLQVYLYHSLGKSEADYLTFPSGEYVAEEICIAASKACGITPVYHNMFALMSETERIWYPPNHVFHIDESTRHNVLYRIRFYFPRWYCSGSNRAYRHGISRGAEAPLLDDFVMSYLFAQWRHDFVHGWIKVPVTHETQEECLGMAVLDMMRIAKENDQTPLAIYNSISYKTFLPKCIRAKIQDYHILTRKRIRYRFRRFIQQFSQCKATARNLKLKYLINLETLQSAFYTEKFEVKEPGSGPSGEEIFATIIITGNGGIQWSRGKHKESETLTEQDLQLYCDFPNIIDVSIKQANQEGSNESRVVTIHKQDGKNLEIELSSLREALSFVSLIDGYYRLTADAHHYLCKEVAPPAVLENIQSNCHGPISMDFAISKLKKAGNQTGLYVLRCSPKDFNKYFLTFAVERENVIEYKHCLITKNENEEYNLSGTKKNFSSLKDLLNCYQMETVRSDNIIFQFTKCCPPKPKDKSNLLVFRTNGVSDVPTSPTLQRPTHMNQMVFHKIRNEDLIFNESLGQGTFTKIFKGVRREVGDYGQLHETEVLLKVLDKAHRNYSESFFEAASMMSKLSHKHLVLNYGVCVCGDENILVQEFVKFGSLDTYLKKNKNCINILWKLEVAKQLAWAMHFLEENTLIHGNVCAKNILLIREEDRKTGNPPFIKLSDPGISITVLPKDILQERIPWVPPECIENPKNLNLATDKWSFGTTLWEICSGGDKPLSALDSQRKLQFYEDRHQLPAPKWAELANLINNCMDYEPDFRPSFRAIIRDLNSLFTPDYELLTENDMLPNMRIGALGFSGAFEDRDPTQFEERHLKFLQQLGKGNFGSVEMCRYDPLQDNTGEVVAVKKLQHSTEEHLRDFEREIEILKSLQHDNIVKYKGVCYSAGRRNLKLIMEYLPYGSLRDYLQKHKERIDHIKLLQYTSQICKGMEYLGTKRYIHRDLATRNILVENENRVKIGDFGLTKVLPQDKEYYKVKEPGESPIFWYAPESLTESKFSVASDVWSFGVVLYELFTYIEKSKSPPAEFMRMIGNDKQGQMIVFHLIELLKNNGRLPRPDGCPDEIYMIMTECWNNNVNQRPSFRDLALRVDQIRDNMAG

[10] = molecular target: Proto-oncogene tyrosine-protein kinase Src (Homo sapiens) (UniProt P12931); assay: Inhibition of SRC phosphorylation in human NCI-H157 cells at 25 uM after 12 hrs by Western blotting analysis; type: cell-based; summary of the method: as §2
Sequence of Proto-oncogene tyrosine-protein kinase Src (Homo sapiens) (P12931 2-536 limits assumed): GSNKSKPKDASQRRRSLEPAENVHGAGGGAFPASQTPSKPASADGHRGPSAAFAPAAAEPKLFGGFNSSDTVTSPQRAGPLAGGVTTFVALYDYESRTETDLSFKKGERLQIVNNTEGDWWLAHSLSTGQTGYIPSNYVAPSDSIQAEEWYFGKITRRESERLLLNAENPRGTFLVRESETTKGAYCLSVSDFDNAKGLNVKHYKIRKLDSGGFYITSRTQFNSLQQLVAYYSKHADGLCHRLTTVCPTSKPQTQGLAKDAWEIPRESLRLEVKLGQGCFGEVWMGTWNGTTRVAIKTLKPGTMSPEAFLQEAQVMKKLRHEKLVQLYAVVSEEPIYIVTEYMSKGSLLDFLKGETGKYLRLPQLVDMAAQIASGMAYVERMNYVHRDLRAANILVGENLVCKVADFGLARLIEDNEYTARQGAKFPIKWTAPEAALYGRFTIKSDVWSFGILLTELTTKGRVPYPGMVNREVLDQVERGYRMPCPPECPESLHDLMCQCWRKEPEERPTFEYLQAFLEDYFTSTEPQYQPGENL

MIA PaCa-2 = assay: Antiproliferative activity against human MIA PaCa-2 cells measured after 48 hrs by MTS assay; type: functional, cell-based
Summary of the method: (§3)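 Cells were exposed to a dose range of inhibitor for 48 h, and viability was read by MTS assay in triplicate. GI50 was taken as the concentration giving 50% growth inhibition, averaged from three independent experiments. A375 was cultured in RPMI-1640 with Glutamax. A549 and NCI-H157 were kept in RPMI-1640, and MIA PaCa-2 and U87-MG in DMEM.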

NCI-H157 = assay: Antiproliferative activity against human NCI-H157 cells measured after 48 hrs by MTS assay; type: functional, cell-based; summary of the method: as §3
451Lu [11] = assay: Antiproliferative activity against human SB-590885-sensitive 451Lu cells assessed as reduction in cell viability measured after 48 hrs by MTS assay; type: functional
Summary of the method: (§4)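 Melanoma lines were grown in RPMI-1640 with Glutamax at 37 °C and 5% CO2. The resistant 451 Lu-R and MEL 1617-R sublines were maintained with 1 µM PLX4720. Cells were incubated with vehicle or inhibitor over a dose range, and viability was read by MTS assay in triplicate.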

A-375 [12] = assay: Induction of ROS generation in human A-375 cells incubated for 18 hrs by DCFH-DA dye based flow cytometry; type: functional, cell-based; settings: dose 10-25 µM
Summary of the method: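 A375 cells (1×10^6) were treated with DMSO, 10 or 25 µM for 18 h in full RPMI, then trypsinized and washed. They were loaded with 10 µM DCFH-DA (final) for 30 min at 37 °C in the dark. DCF fluorescence was read by flow cytometry (488 nm excitation, 535 nm filter).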

451Lu [13] = assay: Antiproliferative activity against human SB-590885-resistant 451Lu cells assessed as reduction in cell viability measured after 48 hrs by MTS assay; type: functional; summary of the method: as §4
451Lu [14] = assay: Induction of apoptosis in human SB-590885-sensitive 451Lu cells assessed as increase in cleaved PARP expression measured after 12 hrs by Western blot analysis; type: functional
Summary of the method: (§5)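 Sensitive and resistant 451 Lu cells were exposed to a dose range for 12 h before lysis. PARP, cleaved PARP and caspase-7 were detected by western blot against a vinculin loading control; repeated twice.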

451Lu [15] = assay: Induction of apoptosis in human SB-590885-sensitive 451Lu cells assessed as increase in cleaved caspase-7 expression measured after 12 hrs by Western blot analysis; type: functional; summary of the method: as §5
451Lu [16] = assay: Induction of apoptosis in human SB-590885-resistant 451Lu cells assessed as increase in cleaved caspase-7 expression measured after 12 hrs by Western blot analysis; type: functional; summary of the method: as §5
451Lu [17] = assay: Induction of apoptosis in human SB-590885-resistant 451Lu cells assessed as increase in caspase-3/7 activation incubated for 45 to 60 hrs by IncuCyte Caspase-3/7 reagent based assay; type: functional; settings: time 45-60 hrs
Summary of the method: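 451 Lu-R cells (2000/well) were allowed to adhere for 24 h, then treated with a dose range in full medium containing IncuCyte Caspase-3/7 reagent. Wells were imaged over time with a ×10 objective. Apoptotic cell counts were normalized to percent confluence at the final time point; SEM, n = 3–4.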

inhibition [1]: Active | inhibition [2]: Dose-dependent effect
SMILES: C=CCn1c(SCC(=O)Nc2ccc(/C(C)=N\O)cc2)nnc1-c1cc(-c2ccc(Cl)cc2)nc2ccccc12
inhibition of growth at 10 µM (UO-31): 100% | IC50 (HFF): 200 µM | Activity (A-375 [3]): 56.7%

inhibition [4]: Active | inhibition [5]: Active | inhibition [6]: Active | inhibition [7]: Active | inhibition [8]: Active | inhibition [9]: inactive | inhibition [10]: inactive
SMILES: C=CCn1c(SCC(=O)Nc2ccc(/C(C)=N\O)cc2)nnc1-c1cc(-c2ccccc2)nc2ccccc12
inhibition of growth at 10 µM (UACC-62): 76% | inhibition of growth at 10 µM (MCF7): 76% | inhibition of growth at 10 µM (T47D): 76% | IC50 (HFF): 54.4 µM | Activity (MIA PaCa-2): Active | Activity (NCI-H157): Active | Activity (451Lu [11]): Dose-dependent effect | Activity (A-375 [12]): Dose-dependent effect | Activity (A-375 [3]): 63% | Activity (451Lu [13]): Dose-dependent effect | Activity (451Lu [14]): Dose-dependent effect | Activity (451Lu [15]): Dose-dependent effect | Activity (451Lu [16]): Dose-dependent effect | Activity (451Lu [17]): Dose-dependent effect
